Source: ChEMBL document CHEMBL4316616, “Efficacy of TLR7 agonistic imidazoquinoline as immunochemotherapeutic agent against P. Berghei ANKA infected rodent host” (Bioorg Med Chem Lett, 2019)
Active and inactive are the calls of the source. The rule behind the calls is not given here.

Columns and labels:
Plasmodium berghei [1] = experiment: Antiparasitic activity against Plasmodium berghei ANKA infected in Laca mouse assessed as reduction in parasitemia at 10 mg/kg, po administered for 4 days measured up to day 15 by Giemsa-staining based assay; type: functional, organism-based
Plasmodium berghei [2] = experiment: Antiparasitic activity against Plasmodium berghei ANKA infected in Laca mouse assessed as decrease in serum TNFalpha level at 10 mg/kg, po administered for 4 days measured on day 10 by sandwich ELISA; type: functional, organism-based
Plasmodium berghei [3] = experiment: Antiparasitic activity against Plasmodium berghei ANKA infected in Laca mouse assessed as increase in IFN-gamma level in serum at 10 mg/kg, po administered for 4 days measured on day 10 by sandwich ELISA
Plasmodium berghei [4] = experiment: Antiparasitic activity against Plasmodium berghei ANKA infected in Laca mouse assessed as reduction in CD4+ cell level in brain at 10 mg/kg, po administered for 4 days measured on day 10 and 21 by flow cytometry; type: functional, organism-based
Plasmodium berghei [5] = experiment: Antiparasitic activity against Plasmodium berghei ANKA infected in Laca mouse assessed as increase in serum IL-10 level at 10 mg/kg, po administered for 4 days measured on day 10 by sandwich ELISA; type: functional, organism-based
Plasmodium berghei [6] = experiment: Antiparasitic activity against Plasmodium berghei ANKA infected in Laca mouse assessed as reduction in CD3+ cell level in brain at 10 mg/kg, po administered for 4 days measured on day 10 by flow cytometry; type: functional, organism-based
Plasmodium berghei [7] = experiment: Antiparasitic activity against Plasmodium berghei ANKA infected in Laca mouse assessed as parasitemia at 10 mg/kg, po administered for 4 days measured on day 21 by Giemsa-staining based assay; type: functional
Plasmodium berghei [8] = experiment: Antiparasitic activity against Plasmodium berghei ANKA infected in Laca mouse assessed as reduction in CD8+ cell level in brain at 10 mg/kg, po administered for 4 days measured on day 10 by flow cytometry; type: functional, organism-based
[9] = Toxicity in Laca mouse infected with Plasmodium berghei ANKA assessed as death at 10 mg/kg, po administered for 4 days measured after 21 days; type: organism-based; conditions: in vivo, 504 h
Procedure, shortened: (§1)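 Groups of 6 mice, infected i.p. on D0 with 1x10⁶ P. berghei ANKA parasitized RBCs. Chloroquine 10 mg/kg given orally in 0.2 mL/mouse daily D0–D3. Infected PBS-dosed and uninfected controls were included. Mice were followed for survival, with parasitemia checked on Giemsa-stained thin blood smears of individual mice.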

Plasmodium berghei [10] = experiment: Antiparasitic activity against Plasmodium berghei ANKA infected in Laca mouse assessed as increase in Treg cell level in brain at 10 mg/kg, po administered for 4 days measured on day 10 by flow cytometry; type: functional, organism-based
Plasmodium berghei [11] = experiment: Antiparasitic activity against Plasmodium berghei ANKA infected in Laca mouse assessed as increase in serum IL-27 level at 10 mg/kg, po administered for 4 days measured on day 10 by sandwich ELISA; type: functional, organism-based
Plasmodium berghei [12] = experiment: Antiparasitic activity against Plasmodium berghei ANKA infected in Swiss albino mouse assessed as reduction in parasitemia at 10 mg/kg, po by Peter's 4 day test; type: functional; parameters: scale not given: the % may be the effect or the level left
Plasmodium berghei [13] = experiment: Antiparasitic activity against Plasmodium berghei ANKA infected in Laca mouse assessed as parasitemia at 10 mg/kg, po administered for 4 days measured on day 17 by Giemsa-staining based assay; type: functional
Plasmodium berghei [14] = experiment: Antiparasitic activity against Plasmodium berghei ANKA infected in Laca mouse assessed as increase in serum IL-12 level at 10 mg/kg, po administered for 4 days measured on day 10 by sandwich ELISA; type: functional, organism-based
Plasmodium berghei [15] = experiment: Antimalarial activity against Plasmodium berghei ANKA infected in Swiss albino mouse assessed as reduction in parasitemia at 25 mg/kg, po for 4 days dosed 2 hrs post infection and measured 5 days post infection by Giemsa staining based Peter's 4 day test; type: functional; parameters: scale not given: the % may be the effect or the level left
Plasmodium berghei [16] = experiment: Antiparasitic activity against Plasmodium berghei ANKA infected in Laca mouse assessed as increase in CD3+ cell level in spleen at 10 mg/kg, po administered for 4 days measured on day 10 by flow cytometry; type: functional, organism-based
[17] = Toxicity in Laca mouse infected with Plasmodium berghei ANKA assessed as death at 10 mg/kg, po administered for 4 days measured on day 21; type: organism-based; conditions: in vivo, 96 h; procedure, shortened: as §1

Question: With `CCN(CC)CCCC(C)Nc1ccnc2cc(Cl)ccc12` (configuration not stated) [CHLOROQUINE] as the compound, how does the Activity (Plasmodium berghei [1]) read?
Answer: Active

Question: What about the Activity (Plasmodium berghei [2]) of the same compound?
Answer: Active

Question: And the Activity (Plasmodium berghei [3])?
Answer: Active

Question: What about the Activity (Plasmodium berghei [4]) of the same compound?
Answer: Active

Question: What about the Activity (Plasmodium berghei [5]) of the same compound?
Answer: Active

Question: What about the Activity (Plasmodium berghei [6]) of the same compound?
Answer: Active

Question: And the Activity (Plasmodium berghei [7])?
Answer: 10.76%

Question: What about the Activity (Plasmodium berghei [8]) of the same compound?
Answer: Active

Question: And the Activity [9]?
Answer: Toxic

Question: What about the Activity (Plasmodium berghei [10]) of the same compound?
Answer: Active

Question: What about the Activity (Plasmodium berghei [11]) of the same compound?
Answer: Active

Question: What about the Activity (Plasmodium berghei [12]) of the same compound?
Answer: 58.3%

Question: What about the Activity (Plasmodium berghei [13]) of the same compound?
Answer: 5.99%

Question: What about the Activity (Plasmodium berghei [14]) of the same compound?
Answer: Active

Question: What about the Activity (Plasmodium berghei [15]) of the same compound?
Answer: 89.04%

Question: What about the Activity (Plasmodium berghei [16]) of the same compound?
Answer: Active

Question: And the Activity [17]?
Answer: Toxic
